Measured values reported in PMC10091778 (Drug Development Research, 2022).
pIC50: −log10 of the molar value. Blank lines part the entries; values can stand above or below the molecule they belong to.

What was measured:
[1] = test system: Hep3B hepatocellular carcinoma cells; conditions: 35 µM for 24 h; ref Lu et al., 2022; cited from earlier work
[2] = test system: 4T1, A549, and HL‐60 cells; format: cell-based; conditions: resazurin assay, 72 h, up to 50 µM, three cancer cell lines
In short: (§1)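 Cells were seeded in 96-well plates (4T1 10,000, A549 10,000, HL-60 20,000 per well), with adherent lines settling overnight. Test compound came from a 10 mM DMSO stock, serially diluted in medium to 1.56–50 µM (some 39 nM–12.5 µM), for 72 h; three biological replicates. Resazurin (0.15 mg/ml stock, 20 µl per 100 µl) ran 2 h at 37 °C, read at 530/580 nm. Viability was set against untreated and blank wells; IC50 from curves.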

HL‐60 cells [3] = test: Mitochondrial membrane depolarization by JC-1 staining; format: cell-based, human; conditions: 16 h, untreated 7.6 ± 0.6%
[4] = test system: 4T1 breast carcinoma cells; test: 4T1 murine breast cancer model; format: in vivo, BALB/c mice; conditions: 27th day; 60 mg/kg daily i.p.; mean ± SEM, n = 10; untreated 768 ± 134
[5] = test system: HL‐60 human acute promyelocytic leukemia cells; test: Resazurin cell viability assay on HL-60 cells; format: cell-based; conditions: HL-60, 72 h, read-out: IC50 HL‐60
In short: as §1

[6] = test system: 4T1 murine triple negative breast cancer cells; test: Resazurin cell viability assay on 4T1 cells; format: cell-based; conditions: Mus musculus, 4T1, 72 h, read-out: IC50 4T1
In short: as §1

HL‐60 cells [7] = test: Sub-G1 DNA fragmentation analysis by flow cytometry; format: cell-based, human; conditions: 6 µM, 72 h; mean ± SD; untreated 11.7 ± 1.2%
HL‐60 cells [8] = test: Annexin V / propidium iodide flow cytometry; format: cell-based, human; conditions: 6 µM, 24 h, mean ± SD
In short: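 HL-60 cells (100,000) were treated for 24 h at 1, 3 or 6 µM, then resuspended in Annexin V binding buffer (0.01 M HEPES, 0.14 M NaCl, 2.5 mM CaCl2). Annexin V-Alexa 488 was added for 15 min in the dark at room temperature, then PI (10 µg/ml). Quadrant percentages were taken by flow cytometry; three biological replicates, mean ± SD; two-tailed t test against untreated.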

[9] = test system: A431 epidermoid carcinoma cancer cell line; conditions: 15 µM treatment; ref LaBarbera et al., 2009; cited from earlier work

Molecule: C=CC(C)(CC/C=C(\C)CCC=C(C)C)S(=O)(=O)CCN=C(N)N (stereo not drawn) [(−)‐Agelasidine A]
Apoptosis and mitochondrial effect in Hep3B, in words [1]: Annexin V+ apoptosis and mitochondrial membrane depolarization

pIC50 [5]: 5.39
pIC50 [6]: 5.51
Molecule: Nc1nc(-c2cccc(NC(=O)c3cc4cc(Cl)ccc4[nH]3)c2)c(C(=O)c2ccccc2)[nH]1 [Compound 29, N‐(3‐(2‐amino‐5‐benzoyl‐1H‐imidazol‐4‐yl)phenyl)‐5‐chloro‐1H‐indole‐2‐carboxamide]
Cytotoxic / antiproliferative activity in words [2]: hampered the viability of all three tested cell lines
Cells with green JC‐1 accumulation (depolarized MMP) (HL‐60 cells [3]; 3 µM): 9.4 ± 1.1%
Cells with green JC‐1 monomers (depolarized MMP) (HL‐60 cells [3]; 6 µM): 29.7 ± 2.1%
4T1 tumor volume [4]: 443 ± 54 mm^3
DNA fragmentation (sub‐G1 population) of HL‐60 cells (HL‐60 cells [7]): 64.3 ± 2.1%
Early apoptotic cells (AnnV+/PI−) (HL‐60 cells [8]; untreated 1.9 ± 0.5%): 11.4 ± 1.1%
Necrotic cells (AnnV−/PI+) (HL‐60 cells [8]; untreated 3.6 ± 1.6%): 5.9 ± 1.1%
Late apoptotic cells (AnnV+/PI+) (HL‐60 cells [8]; untreated 9.5 ± 2.7%): 44.7 ± 4.8%
Living cells (AnnV−/PI−) (HL‐60 cells [8]; untreated 85 ± 3.9%): 37.8 ± 4.6%

Molecule: Naamidine A
Apoptotic effect in A431, in words [9]: apoptotic effects
